Assays:
[1] = test system: Human immunodeficiency virus 1; experiment: Inhibitory concentration required to inhibit HIV-induced cytopathicity in CEM-4 cells by 50% based in the MTT assay; assay type: functional, organism-based; conditions: Human immunodeficiency virus 1, CEM-4
CEM-4 = experiment: Cytotoxic concentration required to reduce the viability of uninfected cells by 50% after 5 days of incubation in the presence on CEM-4 cells.; assay type: functional; conditions: Homo sapiens, CEM-4, 120 h
In short: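 Uninfected CEM-4 cells were incubated with compound for 5 days. CC50 is the concentration that reduced viability by 50%. Values average at least two separate experiments.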

[2] = test system: Human immunodeficiency virus 1; experiment: Inhibitory concentration required to inhibit HIV-induced cytopathicity in CEM-4 cells by 50% based in the MTT assay; Not active; assay type: functional, organism-based
Human betaherpesvirus 5 [3] = experiment: Concentration required to inhibit HCMV(Davis) induced cytopathicity in HEL cells by 50%; assay type: functional, organism-based; conditions: Human betaherpesvirus 5, HEL
In short: (§1)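 Virus was added to the cell monolayers in the presence of compound. Incubation continued until the viral cytopathic effect was scored. IC50 is the concentration that reduced virus-induced cytopathicity by 50%.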

[4] = test system: Human immunodeficiency virus 2; experiment: Concentration required to inhibit HIV-2 induced cytopathicity in MT-4 cells by 50%; assay type: functional, organism-based; conditions: Human immunodeficiency virus 2, MT4
In short: (§2)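 MT-4 cells were infected with HIV-1 (strain HTLV-IIIB/LAI) or HIV-2 (strain LAV-2 ROD) and exposed to compound. IC50 is the concentration that inhibited HIV-induced cytopathicity by 50%. Values are means of two separate experiments.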

HEL = experiment: Minimum cytotoxic concentration required to cause a microscopically detectable alteration of normal cell morphology in HEL cells; assay type: functional, Homo sapiens
[5] = test system: Human immunodeficiency virus 1; experiment: Concentration required to inhibit HIV-1 induced cytopathicity in MT-4 cells by 50%; assay type: functional, organism-based; conditions: Human immunodeficiency virus 1, MT4; in short: as §2
E6SM = experiment: Minimum cytotoxic concentration required to cause a microscopically detectable alteration of normal cell morphology in E6SM cells; assay type: functional, Homo sapiens
In short: (§3)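 Uninfected E6SM, HeLa or Vero cells were exposed to compound and examined by microscopy. MCC is the lowest concentration causing a detectable alteration of normal cell morphology.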

Human alphaherpesvirus 1 [6] = experiment: Concentration required to inhibit HSV-1(KOS) induced cytopathicity in E6SM cells by 50%; conditions: Human alphaherpesvirus 1, E6SM
Sindbis virus = experiment: Concentration required to inhibit Sindbis induced cytopathicity in Vero cells by 50%; assay type: functional, organism-based; in short: as §1
Coxsackievirus = experiment: Concentration required to inhibit Coxsackie induced cytopathicity in HeLa cells by 50%; assay type: functional, organism-based; in short: as §1
[7] = test system: Human immunodeficiency virus 1; experiment: Concentration required to inhibit by 50% syncytium formation between MOLT-4 cells and HIV-1(IIIB); assay type: functional, organism-based; conditions: Human immunodeficiency virus 1, MOLT-4
In short: (§4)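 Uninfected MOLT-4 cells were co-cultured with HUT-78 cells chronically infected with HIV-1 (IIIB) or HIV-2 (ROD), in the presence of compound. The end point was syncytium formation, and IC50 is the concentration giving 50% inhibition. Values are means of two separate experiments.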

HeLa = experiment: Minimum cytotoxic concentration required to cause a microscopically detectable alteration of normal cell morphology in HeLa cells; assay type: functional, Homo sapiens; in short: as §3
Human respirovirus 3 = experiment: Concentration required to inhibit parainfluenza-3 induced cytopathicity in Vero cells by 50%; assay type: functional, organism-based; conditions: Human respirovirus 3, Vero; in short: as §1
Poliovirus 1 = experiment: Concentration required to inhibit Polio-1 induced cytopathicity in HeLa cells by 50%; assay type: functional, organism-based; conditions: Enterovirus C
[8] = test system: Vesicular stomatitis virus; experiment: Concentration required to inhibit vesicular stomatitis induced cytopathicity in E6SM cells by 50%; assay type: functional, organism-based
Human betaherpesvirus 5 [9] = experiment: Concentration required to inhibit HCMV(AD169) induced cytopathicity in HEL cells by 50%; assay type: functional, organism-based; conditions: Human betaherpesvirus 5, HEL; in short: as §1
Tacaribe virus = experiment: Concentration required to inhibit Tacaribe induced cytopathicity in Vero cells by 50%; assay type: functional, cell-based; conditions: Mammarenavirus tacaribeense
Vero = experiment: Minimum cytotoxic concentration required to cause a microscopically detectable alteration of normal cell morphology in Vero cells; assay type: functional, Chlorocebus sabaeus; in short: as §3
Vaccinia virus = experiment: Concentration required to inhibit Vaccinia induced cytopathicity in E6SM cells by 50%; assay type: functional, organism-based; conditions: Orthopoxvirus vaccinia
Junin virus = experiment: Concentration required to inhibit Junin induced cytopathicity in Vero cells by 50%; assay type: functional, organism-based; conditions: Mammarenavirus juninense
Human alphaherpesvirus 1 [10] = experiment: Concentration required to inhibit HSV-1 TK-(B2006) induced cytopathicity in E6SM cells by 50%; conditions: Human alphaherpesvirus 1, E6SM
Human alphaherpesvirus 2 = experiment: Concentration required to inhibit HSV-2(G) induced cytopathicity in E6SM cells by 50%; conditions: Human alphaherpesvirus 2, E6SM
[11] = test system: Mammalian orthoreovirus 1; experiment: Concentration required to inhibit reovirus-1 induced cytopathicity in Vero cells by 50%; assay type: functional, organism-based; conditions: Mammalian orthoreovirus 1, Vero; in short: as §1
MT4 = experiment: Concentration required to reduce the viability of mock-infected MT-4 cells by 50%; assay type: functional; conditions: Homo sapiens
In short: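 Mock-infected MT-4 cells were exposed to compound. CC50 is the concentration that reduced cell viability by 50%. Values are means of two separate experiments.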

[12] = test system: Human immunodeficiency virus 2; experiment: Concentration required to inhibit by 50% syncytium formation between MOLT-4 cells and HIV-2 (ROD) infected HUT-78 cells; assay type: functional, organism-based; conditions: Human immunodeficiency virus 2, MOLT-4; in short: as §4
Semliki Forest virus = experiment: Concentration required to inhibit forest induced cytopathicity in Vero cells by 50%; assay type: functional, organism-based; in short: as §1

## CCCCCCCCCCCCSCCCCCCCCC(=O)N(CC)CCCCCCCCCCC(=O)[O-].[Na+]
[1]
  IC50: 25 µg/mL
CEM-4
  CC50: 100 µg/mL

## CCCCCCCCCCCCSCCCCCCCCC(=O)NCCCCCCCCCCC(=O)[O-].[Na+]
CEM-4
  CC50: 29 µg/mL
[2]
  IC50: Not Active

## CCCCCCCCCCCCSCCCCCCCCCCCCCCC(=O)NCCCCCCCCCCC(=O)NCC(=O)[O-].[Na+]
[1]
  IC50: 15 µg/mL
CEM-4
  CC50: > 300 µg/mL

## CCCCCCCCCCCCSCCCCC(=O)NCCCCCCCCCCC(=O)NCCC(=O)[O-].[Na+]
Human betaherpesvirus 5 [3]
  IC50: 23 µg/mL
[4]
  IC50: 27 µg/mL
HEL
  MMC: >50 µg/mL
[5]
  IC50: 6 µg/mL
E6SM
  MMC: 400 µg/mL
Human alphaherpesvirus 1 [6]
  IC50: 40 µg/mL
Sindbis virus
  IC50: > 200 µg/mL
Coxsackievirus
  IC50: > 200 µg/mL
[7]
  IC50: 30 µg/mL
HeLa
  MMC: >200 µg/mL
Human respirovirus 3
  IC50: > 200 µg/mL
Poliovirus 1
  IC50: > 200 µg/mL
[8]
  IC50: > 200 µg/mL
Human betaherpesvirus 5 [9]
  IC50: 30 µg/mL
Tacaribe virus
  IC50: 43 µg/mL
Vero
  MMC: >200 µg/mL
Vaccinia virus
  IC50: > 200 µg/mL
Junin virus
  IC50: 50 µg/mL
CEM-4
  CC50: > 300 µg/mL
Human alphaherpesvirus 1 [10]
  IC50: 70 µg/mL
Human alphaherpesvirus 2
  IC50: 20 µg/mL
[2]
  IC50: Not Active
[11]
  IC50: > 200 µg/mL
MT4
  CC50: > 250 µg/mL
[12]
  IC50: 6 µg/mL
Semliki Forest virus
  IC50: > 200 µg/mL

## CCCCCCCCCCCCSCCCCCCC(=O)NCCCCCCCCCCC(=O)NCC(=O)[O-].[Na+]
CEM-4
  CC50: 118 µg/mL
[2]
  IC50: Not Active

## CCCCCCCCCCCCSCCCCCCCCCCC(=O)N(CC)CCCCCCCCCCC(=O)NCCC(=O)[O-].[Na+]
Human betaherpesvirus 5 [3]
  IC50: 20 µg/mL
[4]
  IC50: 30 µg/mL
HEL
  MMC: >50 µg/mL
[5]
  IC50: 13 µg/mL
Human alphaherpesvirus 1 [6]
  IC50: 70 µg/mL
Sindbis virus
  IC50: > 200 µg/mL
Coxsackievirus
  IC50: > 200 µg/mL
[7]
  IC50: 30 µg/mL
HeLa
  MMC: >200 µg/mL
Human respirovirus 3
  IC50: > 200 µg/mL
Poliovirus 1
  IC50: > 200 µg/mL
[8]
  IC50: > 200 µg/mL
Human betaherpesvirus 5 [9]
  IC50: 50 µg/mL
Tacaribe virus
  IC50: > 50 µg/mL
Vero
  MMC: >200 µg/mL
Vaccinia virus
  IC50: > 200 µg/mL
Junin virus
  IC50: > 50 µg/mL
CEM-4
  CC50: 50 µg/mL
Human alphaherpesvirus 1 [10]
  IC50: 150 µg/mL
Human alphaherpesvirus 2
  IC50: 20 µg/mL
[2]
  IC50: Not Active
[11]
  IC50: > 200 µg/mL
MT4
  CC50: > 250 µg/mL
[12]
  IC50: 30 µg/mL
Semliki Forest virus
  IC50: > 200 µg/mL

## CCCCCCCCCCCCSCCCCCCC(=O)N(CC)CCCCCCCCCCC(=O)NCC(=O)[O-].[Na+]
CEM-4
  CC50: 50 µg/mL
[2]
  IC50: Not Active

## CCCCCCCCCCCCSCCCCCCCCCCCCCCCCCCCCCCCCCCCCCCC(=O)N(CC)CCCCCCCCCCC(=O)NCC(=O)[O-].[Na+]
[1]
  IC50: 4 µg/mL
CEM-4
  CC50: 80 µg/mL

## CCCCCCCCCCCCSCCCCCCCCCCCCCCCCCCC(=O)N(C)CCCCCCCCCCC(=O)[O-].[Na+]
CEM-4
  CC50: > 200 µg/mL
[2]
  IC50: Not Active

## CCCCCCCCCCCCSCCCCCCC(=O)NCCCCCCCCCCC(=O)NCCC(=O)[O-].[Na+]
CEM-4
  CC50: > 300 µg/mL
[2]
  IC50: Not Active

## CCCCCCCCCCCCSCCCCCCCCCCCCCCCCCCCCCCC(=O)NCCCCCCCCCCC(=O)[O-].[Na+]
Human betaherpesvirus 5 [3]
  IC50: > 50 µg/mL
[4]
  IC50: 69 µg/mL
HEL
  MMC: >50 µg/mL
[5]
  IC50: 55 µg/mL
E6SM
  MMC: >200 µg/mL
Human alphaherpesvirus 1 [6]
  IC50: > 100 µg/mL
Sindbis virus
  IC50: > 100 µg/mL
Coxsackievirus
  IC50: > 200 µg/mL
[7]
  IC50: 150 µg/mL
HeLa
  MMC: >200 µg/mL
Human respirovirus 3
  IC50: > 100 µg/mL
Poliovirus 1
  IC50: > 200 µg/mL
[8]
  IC50: > 100 µg/mL
Human betaherpesvirus 5 [9]
  IC50: > 50 µg/mL
Tacaribe virus
  IC50: > 50 µg/mL
Vaccinia virus
  IC50: > 100 µg/mL
Junin virus
  IC50: > 50 µg/mL
CEM-4
  CC50: 99 µg/mL
Human alphaherpesvirus 1 [10]
  IC50: > 100 µg/mL
Human alphaherpesvirus 2
  IC50: > 100 µg/mL
[2]
  IC50: Not Active
[11]
  IC50: > 100 µg/mL
MT4
  CC50: > 250 µg/mL
[12]
  IC50: 150 µg/mL
Semliki Forest virus
  IC50: > 100 µg/mL

## CCCCCCCCCCCCSCCCCCCCCCCCCCCCCCCCCCCCCCCCCCCCCCCC(=O)N(CC)CCCCCCCCCCC(=O)NC(CCC(=O)[O-])C(=O)O.[Na+] (stereo not drawn)
[1]
  IC50: 25 µg/mL
CEM-4
  CC50: > 300 µg/mL

## CCCCCCCCCCCCSCCCCCCCCCCCCCCCCCCCCC(=O)N(CC)CCCCCCCCCCC(=O)NC(CCC(=O)[O-])C(=O)O.[Na+] (stereo not drawn)
[1]
  IC50: 46 µg/mL
CEM-4
  CC50: > 300 µg/mL

## CCCCCCCCCCCCSCCCCCCCCCCC(=O)NCCCCCCCCCCC(=O)NC(CCC(=O)[O-])C(=O)O.[Na+] (stereo not drawn)
[1]
  IC50: 11 µg/mL
CEM-4
  CC50: > 100 µg/mL
